Bioassay records from PubChem BioAssay.
This is a sample that favours compounds with a hit; in the whole collection about 2.9% have one here.
Apaf-1 inh: blocks human Apaf-1 apoptosome activity; reconstituted apoptosome caspase-3 activity, DEVD-Rh110 fluorescence; inhibition, % at 20 µM; hit rate 0.71% among 330,000; active = inhibition of at least 40% at 20 µM;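 note: plate controls were DMSO wells for no effect and DEVD-CHO caspase inhibitor wells for full effect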
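Material: biochemical Apaf-1 apoptosome reconstitution. Medium: Hepes buffer, pH 7.5. Also added: cytochrome c activation, bis-DEVD rhodamine 110 substrate. Timing: 30 min compound preincubation, 50 min activation, room temperature. Measured by: rhodamine 110 fluorescence at Ex 480/Em 540 nm.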
MEKK3 PB1 HTS: MEKK3-MEK5 PB1 interaction, increase or decrease; Q99759; bead-based flow cytometry, Alexa488-MEK5 binding to MEKK3; actives lie on both sides; 0 = blocked by unlabeled MEK5, 100 = vehicle; binding response (% of control), % at 10 µM; hit rate 1.4% among 290,000; AID 1529;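 active = binding response more than 3 SD above or below the average of its plate-row segment, actives on both sides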;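 note: Alexa488 bead fluorescence after subtracting the streptavidin-only scavenger bead signal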
UBC13 polyUb: human UBC13 polyubiquitination inhibition; UBC13 polyubiquitin chain formation, TR-FRET; inhibition, % at 20 µM; hit rate 0.47% among 330,000; AID 485273; in the data active = inhibition above about 45%, passing the limit was not always enough
Target sequence (P61088 whole entry, looked up): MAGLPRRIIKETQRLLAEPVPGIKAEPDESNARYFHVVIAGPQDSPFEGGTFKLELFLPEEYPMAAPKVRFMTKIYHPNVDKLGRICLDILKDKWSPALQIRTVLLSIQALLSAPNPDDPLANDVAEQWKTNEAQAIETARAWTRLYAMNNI
MEKK2wt PB1 HTS: raises or lowers MEK5 binding to wildtype human MEKK2 PB1 domain | bead flow cytometry, Alexa488-MEK5 binding to MEKK2 WT; actives lie on both sides | binding response (% of control), % at 10 µM | hit rate 1.1% among 290,000; in the data active = binding response below about 67% or above about 130%
MEKK2 mut-MEK5: signal of MEK5 binding to mutant human MEKK2 PB1 domain; bead flow cytometry, Alexa488-MEK5 binding to MEKK2 mutant; percent response, % at 10 µM; hit rate 0.35% among 290,000; in the data active = percent response above about 24%, passing the limit was not always enough
MEKK2wt confirm: raises or lowers MEK5 binding to wildtype human MEKK2, retest | shares compounds with MEKK3 PB1 HTS | bead flow cytometry, Alexa488-MEK5 binding to MEKK2 WT; actives lie on both sides | binding response (% of control), % at 10 µM | hit rate 2.4% among 5,900 | AID 1892; in the data active = binding response below about 16% or above about 210%; inactive = in between
MEKK2mut confirm: signal of MEK5 binding to mutant human MEKK2, retest; shares compounds with MEKK3 PB1 HTS; bead flow cytometry, Alexa488-MEK5 binding to MEKK2 mutant; percent response, % at 10 µM; hit rate 2% among 5,900; in the data active = percent response mostly above about 71%, no sharp cut-off; inactive = mostly below about 38%;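 note: higher means compound restores mutant binding toward wildtype level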
MEKK3-MEK5 inh: confirmation of inhibitors of MEK5 binding to human MEKK3; shares compounds with MEKK3 PB1 HTS; bead flow cytometry, Alexa488-MEK5 binding to MEKK3; stronger effect = lower value; binding response (% of control), % at 10 µM; hit rate 1.8% among 5,900;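 active = binding response below 72% of control, or above a set upper limit, though filed actives all read lower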;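 note: 100% = DMSO only wells and 0% = binding blocked by excess unlabeled MEK5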
* marks the source's active call; other numbers are inactive results; / = not tested or not shown; [ ] = another dose, or the depositor's remark.

SMILES	Apaf-1 inh	MEKK3 PB1 HTS	UBC13 polyUb	MEKK2wt PB1 HTS	MEKK2 mut-MEK5	MEKK2wt confirm	MEKK2mut confirm	MEKK3-MEK5 inh
CCN(CC(=O)Nc1ccc(NC(C)=O)cc1)C(=O)c1cccc(S(=O)(=O)N2c3ccccc3CC2C)c1 (centres undefined)	10	/	0	/	/	/	/	/
Cn1nc(C(C)(C)C)cc1C(=O)NCc1ccc2c(c1)OCO2	-8	99	-3	101	3	/	/	/
O=C(O)CCN1C(=O)C2C3CC(C2C1=O)C1C(c2ccccc2)c2sc(=O)n(-c4ccccc4)c2SC31 (centres undefined)	3	129*	-12	112	0	99	3	99
CNC(=S)N1CCn2cccc2C1c1cc(OC)c(OC)c(OC)c1 (centres undefined)	-15	57*[inhibitor]	20	81	-3	96	-3	99
Cc1cc(N2CCN(Cc3nc(-c4ccc(Cl)cc4)oc3C)CC2)cc(C)n1	-5	103	-3	126	18	/	/	/
CCOC(=O)/C(=C/C=C1\Sc2cc(C)c(C)cc2N1CC)C(C)=O	/	90	/	42*[inhibitor]	-22	87	-12	91
Cc1ccc([N+](=O)[O-])cc1N(CC(=O)NC1CCCC1)S(C)(=O)=O	-1	73*[inhibitor]	-1	75	-7	103	-2	104
CCOc1ccc(CN2CCN(Cc3cnn(CC)c3C)CC2CCO)cc1 (centres undefined)	5	48*[inhibitor]	-5	53	-13	98	-3	99
Clc1ccc(C2=NCCN2)cc1	11	113	-18	105	4	/	/	/
O=C(N/N=C\c1ccc(-c2ccc([N+](=O)[O-])cc2)o1)c1ccc2c(c1)OCO2	-5	142*	-47	108	2	96	-1	99
COc1ccc(CCNCC(O)Cn2c3ccccc3c3ccccc32)cc1OC (centres undefined)	8	106	27	159*	23	165	36	111
CSCCC(NC(=O)c1ccc([N+](=O)[O-])cc1Cl)C(=O)OC(C)C(=O)NCc1ccco1 (centres undefined)	7	/	1	/	/	/	/	/
O=[N+]([O-])c1ccc(C[n+]2cccc3ccc4cccnc4c32)cc1	7	104	-22	112	5	/	/	/
CCCCC(=O)N(c1ccc(C)c(C)c1)C1C=CS(=O)(=O)C1 (centres undefined)	-11	1.0*[inhibitor]	2	-7.0*[inhibitor]	-22	99	-5	101
Cn1c(=O)c([N+](=O)[O-])c(NCCc2ccccc2)c2ccccc21	16	129*	15	106	1	105	5	107
O=C(NCCNC(=O)c1cc(OCC(F)(F)F)ccc1OCC(F)(F)F)Nc1cccc(C(F)(F)F)c1	14	103	-1	142*	11	111	4	103
CC(=O)Nc1ccccc1OCC(=O)N(Cc1ccccc1)C(C)C	1	99	-7	106	13	/	/	/
OCC1(CCOc2ccccc2)CCN(CC2=Cc3cc(Cl)ccc3OC2)CC1	25	109	26	153*	7	137	15	107
CC(C)(C)c1ccc(C(=O)Nc2cccc([N+](=O)[O-])c2)cc1	/	113	/	106	2	/	/	/
Cc1cc(N/N=C/c2ccccc2F)nc(NCc2ccccc2)n1	5	95	7	114	11	/	/	/
CCCC1=Nc2cc(C(=O)NCCCOC(C)C)ccc2Sc2ccccc21	25	106	-2	100	2	/	/	/
C/C=C(\C)C(=O)NCCN1C2=NC[C@@H](C)N2C[C@@H]1Cc1ccc(OC)cc1	6	105	4	118	17	/	/	/
CC(C)(C)OC(=O)[C@H](Cc1ccccc1)NC(=O)c1[nH]cnc1C(=O)N[C@@H](Cc1ccccc1)C(=O)OCc1ccccc1	18	103	-60	102	-8	/	/	/
Cc1cccc(C)c1NC(=O)c1cnccn1	-13	94	-4	93	0	/	/	/
CC(N=c1ccccn1C(=O)Nc1ccc(F)cc1)c1ccco1 (centres undefined)	-19	0.0*[inhibitor]	6	-4.0*[inhibitor]	-39	95	-18	95
SMILES	Apaf-1 inh	MEKK3 PB1 HTS	UBC13 polyUb	MEKK2wt PB1 HTS	MEKK2 mut-MEK5	MEKK2wt confirm	MEKK2mut confirm	MEKK3-MEK5 inh
Cc1cc(N/N=C/c2cccc(Cl)c2)nc(NCc2ccccc2)n1	19	99	18	149*	35	174	52	110
O=c1oc2ccccc2nc1/C=C(O)/C=C\c1ccccc1	1	82*[inhibitor]	-22	61*[inhibitor]	-28	77	-15	100
Cc1ccccc1NC(=O)COc1nsnc1N1CCOCC1	3	2.0*[inhibitor]	-10	2.0*[inhibitor]	-16	101	-1	98
CCO[C@H]1OC(C(=O)NCc2nc3ccccc3[nH]2)=C[C@@H](C2CC2)[C@@H]1CCCO	-3	1.0*[inhibitor]	-1	2.0*[inhibitor]	12	100	-2	101
CSCCC(NS(=O)(=O)c1ccccc1F)C(=O)NNC(=O)c1csc(N2CCOCC2)n1 (centres undefined)	0	/	-6	/	/	/	/	/
CC1CCCN(CCOCCOc2ccc(Br)cc2Cl)C1 (centres undefined)	0	150*	16	112	7	111	11	98
C[C@H](CO)N1C[C@H](C)[C@@H](CN(C)S(=O)(=O)c2cn(C)cn2)Oc2ccc(NC(=O)C3CCCCC3)cc2C1=O	0	/	-14	/	/	/	/	/
O=C1NC(=O)C(Cc2c[nH]c3ccccc23)N1 (centres undefined)	1	103	2	104	-1	/	/	/
Cn1c(=O)c2ncn(CC(=O)N/N=C/c3ccco3)c2n(C)c1=O	-3	140*	-13	108	0	110	2	101
Cc1ccc(CN2C3CCCC2CC(NC(=O)c2ccc(C)cc2)C3)cc1 (centres undefined)	-7	144*	13	200*	52*	116	18	101
Cc1ccc2[nH]c(=O)c(CN(Cc3cccnc3)Cc3nnnn3CC3CCCO3)cc2c1 (centres undefined)	-21	135*	4	121	32	106	4	106
CCNC(=O)C(=O)NCC1CCCN1S(=O)(=O)c1cccs1 (centres undefined)	3	/	-1	/	/	/	/	/
Cc1ccc(NC(=S)NNC(=S)Nc2cccc(C(F)(F)F)c2)cc1	7	107	-19	117	4	/	/	/
CCN(CC)S(=O)(=O)c1ccc(NC(=S)NC(=O)CC(C)C)cc1	15	105	-8	100	-3	/	/	/
CC1CCN(CCCNC(=O)C2CCCN(c3ncnc4c3nc3n4CCCCC3)C2)CC1 (centres undefined)	8	100	12	104	0	/	/	/
CC(C)(C)C(=O)Nc1ccc(S(=O)(=O)c2ccc(NC(=O)C(C)(C)C)cc2)cc1	-11	105	-10	103	5	/	/	/
CC1=C(C)CC(C(=O)Nc2nc(-c3ccc(C)cc3C)c(C)s2)C(C(=O)O)C1 (centres undefined)	6	133*	-8	104	1	104	3	101
COc1cc(O)c(C(CC(=O)N2CCOCC2)c2cc(OC)c(OC)c(OC)c2)c(OC)c1 (centres undefined)	4	126	-1	154*	3	97	2	101
